# Tests used:
# Nakaseomyces glabratus = assay: Antifungal activity against Candida glabrata MTCC3019 at 150 ug/ml after 48 hrs by agar well diffusion method; type: functional; conditions: MTCC3019, 48 h, read-out: IZ
# How it was run: (§1)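 Antifungal screen by agar well diffusion against C. albicans, C. glabrata, A. niger and A. parasiticus. Clotrimazole was the standard drug. Activity was recorded as zone of inhibition (ZOI, mm).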
# Pseudomonas aeruginosa = assay: Antibacterial activity against Pseudomonas aeruginosa MTCC 4673 at 150 ug/ml after 24 hrs by agar well diffusion assay; type: functional; conditions: MTCC 4673, 24 h, read-out: IZ
# How it was run: (§2)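 Agar well diffusion screen against the two Gram-positive strains (S. aureus, S. pyogenes) and the two Gram-negative strains (P. aeruginosa, K. pneumoniae). Streptomycin was the reference drug. Activity was read as zone of inhibition (mm).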
# HepG2 = assay: Anticancer activity against human HepG2 cells assessed as cell viability after 48 hrs by MTT microcultured tetrazolium assay; type: functional, cell-based; conditions: HepG2, 48 h
# How it was run: (§3)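 MTT-microcultured tetrazolium viability read-out in MCF-7 and HepG2 cells exposed to test samples. Surviving fraction was plotted against drug concentration to give survival curves, and IC50 was taken from these curves.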
# Staphylococcus aureus = assay: Antibacterial activity against Staphylococcus aureus MTCC 96 at 150 ug/ml after 24 hrs by agar well diffusion assay; type: functional; conditions: MTCC 96, 24 h, read-out: IZ; how it was run: as §2
# Candida albicans = assay: Antifungal activity against Candida albicans MTCC 183 at 150 ug/ml after 48 hrs by agar well diffusion method; type: functional; conditions: MTCC 183, 48 h, read-out: IZ; how it was run: as §1
# Klebsiella pneumoniae = assay: Antibacterial activity against Klebsiella pneumoniae MTCC 109 at 150 ug/ml after 24 hrs by agar well diffusion assay; type: functional; conditions: MTCC 109, 24 h, read-out: IZ; how it was run: as §2
# Aspergillus parasiticus = assay: Antifungal activity against Aspergillus parasiticus MTCC 8850 at 150 ug/ml after 48 hrs by agar well diffusion method; type: functional; conditions: MTCC 8850, 48 h, read-out: IZ; how it was run: as §1
# MCF7 = assay: Anticancer activity against human MCF7 cells assessed as cell viability after 48 hrs by MTT microcultured tetrazolium assay; type: functional, cell-based; conditions: MCF7, 48 h; how it was run: as §3
# Streptococcus pyogenes = assay: Antibacterial activity against Streptococcus pyogenes MTCC 1926 at 150 ug/ml after 24 hrs by agar well diffusion assay; type: functional; conditions: MTCC 1926, 24 h, read-out: IZ; how it was run: as §2
# Aspergillus niger = assay: Antifungal activity against Aspergillus niger MTCC 282 at 150 ug/ml after 48 hrs by agar well diffusion method; type: functional; conditions: MTCC 282, 48 h, read-out: IZ; how it was run: as §1
structure (smiles),measurement,setting,value
COc1ccc2c(c1)CCC1=C2N=c2s/c(=C\c3c[nH]c4ccccc34)c(=O)n2C1c1ccc(Cl)cc1 (stereo unspecified),zone of inhibition at 150 µg/mL,Nakaseomyces glabratus,14 mm
same,zone of inhibition at 150 µg/mL,Pseudomonas aeruginosa,8 mm
same,IC50,HepG2,34.9 µM
same,zone of inhibition at 150 µg/mL,Staphylococcus aureus,8 mm
same,zone of inhibition at 150 µg/mL,Candida albicans,8 mm
same,zone of inhibition at 150 µg/mL,Klebsiella pneumoniae,8 mm
same,zone of inhibition at 150 µg/mL,Aspergillus parasiticus,10 mm
same,IC50,MCF7,23.5 µM
same,zone of inhibition at 150 µg/mL,Streptococcus pyogenes,8 mm
same,zone of inhibition at 150 µg/mL,Aspergillus niger,8 mm
COc1ccc2c(c1)CCC1=C2N=c2s/c(=C\c3c(C)[nH]c4ccccc34)c(=O)n2C1c1ccc(Cl)cc1 (stereo unspecified),zone of inhibition at 150 µg/mL,Nakaseomyces glabratus,8 mm
same,zone of inhibition at 150 µg/mL,Pseudomonas aeruginosa,8 mm
same,IC50,HepG2,38.8 µM
same,zone of inhibition at 150 µg/mL,Staphylococcus aureus,8 mm
same,zone of inhibition at 150 µg/mL,Candida albicans,8 mm
same,zone of inhibition at 150 µg/mL,Klebsiella pneumoniae,8 mm
same,zone of inhibition at 150 µg/mL,Aspergillus parasiticus,12 mm
same,IC50,MCF7,61.9 µM
same,zone of inhibition at 150 µg/mL,Streptococcus pyogenes,8 mm
same,zone of inhibition at 150 µg/mL,Aspergillus niger,8 mm
COc1ccc2c(c1)CCC1=C2N=c2s/c(=C\c3c[nH]c4ccc(Br)cc34)c(=O)n2C1c1ccc(Cl)cc1 (stereo unspecified),zone of inhibition at 150 µg/mL,Nakaseomyces glabratus,10 mm
same,zone of inhibition at 150 µg/mL,Pseudomonas aeruginosa,8 mm
same,IC50,HepG2,11.6 µM
same,zone of inhibition at 150 µg/mL,Staphylococcus aureus,8 mm
same,zone of inhibition at 150 µg/mL,Candida albicans,8 mm
same,zone of inhibition at 150 µg/mL,Klebsiella pneumoniae,8 mm
same,zone of inhibition at 150 µg/mL,Aspergillus parasiticus,10 mm
same,IC50,MCF7,2.59 µM
same,zone of inhibition at 150 µg/mL,Streptococcus pyogenes,8 mm
same,zone of inhibition at 150 µg/mL,Aspergillus niger,10 mm
COc1ccc(C2C3=C(N=c4s/c(=C\c5c[nH]c6ccc(Br)cc56)c(=O)n42)c2ccc(OC)cc2CC3)cc1 (stereo unspecified),zone of inhibition at 150 µg/mL,Nakaseomyces glabratus,12 mm
same,zone of inhibition at 150 µg/mL,Pseudomonas aeruginosa,8 mm
same,IC50,HepG2,8.6 µM
same,zone of inhibition at 150 µg/mL,Staphylococcus aureus,8 mm
same,zone of inhibition at 150 µg/mL,Candida albicans,8 mm
same,zone of inhibition at 150 µg/mL,Klebsiella pneumoniae,8 mm
same,zone of inhibition at 150 µg/mL,Aspergillus parasiticus,10 mm
same,IC50,MCF7,7.72 µM
same,zone of inhibition at 150 µg/mL,Streptococcus pyogenes,8 mm
same,zone of inhibition at 150 µg/mL,Aspergillus niger,8 mm
Cc1[nH]c2ccccc2c1/C=c1\sc2n(c1=O)C(c1ccc(Cl)cc1)C1=C(N=2)c2ccccc2CC1 (stereo unspecified),zone of inhibition at 150 µg/mL,Nakaseomyces glabratus,19 mm
same,zone of inhibition at 150 µg/mL,Pseudomonas aeruginosa,17 mm
same,IC50,HepG2,69.8 µM
same,zone of inhibition at 150 µg/mL,Staphylococcus aureus,13 mm
same,zone of inhibition at 150 µg/mL,Candida albicans,16 mm
same,zone of inhibition at 150 µg/mL,Klebsiella pneumoniae,8 mm
same,zone of inhibition at 150 µg/mL,Aspergillus parasiticus,14 mm
same,IC50,MCF7,166 µM
same,zone of inhibition at 150 µg/mL,Streptococcus pyogenes,8 mm
same,zone of inhibition at 150 µg/mL,Aspergillus niger,14 mm
O=c1/c(=C/c2c[nH]c3ccccc23)sc2n1C(c1ccc(Cl)cc1)C1=C(N=2)c2ccccc2CC1 (stereo unspecified),zone of inhibition at 150 µg/mL,Nakaseomyces glabratus,12 mm
same,zone of inhibition at 150 µg/mL,Pseudomonas aeruginosa,18 mm
same,IC50,HepG2,16.3 µM
same,zone of inhibition at 150 µg/mL,Staphylococcus aureus,12 mm
same,zone of inhibition at 150 µg/mL,Candida albicans,8 mm
same,zone of inhibition at 150 µg/mL,Klebsiella pneumoniae,8 mm
same,zone of inhibition at 150 µg/mL,Aspergillus parasiticus,12 mm
same,IC50,MCF7,42.8 µM
same,zone of inhibition at 150 µg/mL,Streptococcus pyogenes,8 mm
same,zone of inhibition at 150 µg/mL,Aspergillus niger,12 mm
COc1ccc2[nH]cc(/C=c3\sc4n(c3=O)C(c3ccc(Cl)cc3)C3=C(N=4)c4ccccc4CC3)c2c1 (stereo unspecified),zone of inhibition at 150 µg/mL,Nakaseomyces glabratus,16 mm
same,zone of inhibition at 150 µg/mL,Pseudomonas aeruginosa,14 mm
same,IC50,HepG2,27.7 µM
same,zone of inhibition at 150 µg/mL,Staphylococcus aureus,14 mm
same,zone of inhibition at 150 µg/mL,Candida albicans,15 mm
same,zone of inhibition at 150 µg/mL,Klebsiella pneumoniae,8 mm
same,zone of inhibition at 150 µg/mL,Aspergillus parasiticus,18 mm
same,IC50,MCF7,20.7 µM
same,zone of inhibition at 150 µg/mL,Streptococcus pyogenes,8 mm
same,zone of inhibition at 150 µg/mL,Aspergillus niger,18 mm
O=c1/c(=C/c2c[nH]c3ccc(Br)cc23)sc2n1C(c1ccc(Cl)cc1)C1=C(N=2)c2ccccc2CC1 (stereo unspecified),zone of inhibition at 150 µg/mL,Nakaseomyces glabratus,10 mm
same,zone of inhibition at 150 µg/mL,Pseudomonas aeruginosa,15 mm
same,IC50,HepG2,13.7 µM
same,zone of inhibition at 150 µg/mL,Staphylococcus aureus,13 mm
same,zone of inhibition at 150 µg/mL,Candida albicans,8 mm
same,zone of inhibition at 150 µg/mL,Klebsiella pneumoniae,8 mm
same,zone of inhibition at 150 µg/mL,Aspergillus parasiticus,8 mm
same,IC50,MCF7,18.9 µM
same,zone of inhibition at 150 µg/mL,Streptococcus pyogenes,8 mm
same,zone of inhibition at 150 µg/mL,Aspergillus niger,8 mm
COc1cccc2c1C(=O)c1c(O)c3c(c(O)c1C2=O)C[C@@](O)(C(=O)CO)C[C@@H]3O[C@H]1C[C@H](N)[C@H](O)[C@H](C)O1 [DOXORUBICIN],IC50,HepG2,1.1 µM

# — ChEMBL document CHEMBL3352152, “Indolylmethylene benzo[h]thiazolo[2,3-b]quinazolinones: synthesis, characterization and evaluation of anticancer and antimicrobial activities” (Bioorg Med Chem Lett, 2014)
